“Also recorded” adds a separate entry of the source.
Columns and labels:
[1] = tested on: DU145 human prostate cancer cells; test: MTT cell viability assay, chemotherapeutics on naïve DU145; assay type: cell-based
Method in brief: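 DU145 in RPMI-1640 with 10% FBS, seeded at 2 × 10^4 cells/mL, then after 48 h given a paclitaxel (or doxorubicin) range from 400X DMSO dilutions for 48 h. PBS rinse, fresh medium 24 h, then MTT 4 h; formazan dissolved in DMSO, read at 570 minus 720 nm. Survival relative to DMSO controls (n = 12/plate); ≥9 replicates from ≥3 experiments.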

DU145TXR cells [2] = test: MTT cell viability assay, chemotherapeutics on multidrug-resistant DU145TXR; assay type: cell-based, human
DU145TXR cells [3] = test: Potentiation assay; assay type: cell-based, human; details: 10 nmol/L - 25 μmol/L inhibitor, 48 h
Method in brief: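 Paclitaxel-selected DU145TXR (maintained in 10 nmol/L paclitaxel) seeded, then after 48 h co-treated 48 h with 500 nmol/L paclitaxel plus inhibitor at 10 nmol/L–25 μmol/L (400X DMSO solutions), triplicate wells; parallel run without paclitaxel. MTT read at 570 minus 720 nm. Survival relative to DMSO-treated wells without inhibitor; ≥6 replicates from ≥2 experiments. PC50 from a four-parameter variable-slope fit.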

DU145TXR cells [4] = test: Intrinsic cytotoxicity assay; assay type: cell-based, human; details: for IC50: Homo sapiens, 48 h, read-out: IC50 (compound alone, estimated)
Method in brief: (§1)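 Cells seeded at 2 × 10^4 cells/mL, grown 48 h, then exposed 48 h to test compound at 0.05–50 μmol/L from 200X DMSO solutions, with DMSO controls (n = 12/plate). PBS rinse, then fresh medium for 24 h and MTT for 4 h; A570 minus A720, blank subtracted. Survival is relative to DMSO; ≥6 replicates, ≥2 experiments. IC50 from a four-parameter fit constrained 0–100. HFL1 grown in F-12K on collagen-treated surfaces.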

DU145TXR cells [5] = test: Dose-dependent sensitization to paclitaxel; assay type: cell-based, human; details: for Synergy with paclitaxel (isobologram): DU145TXR, 5, 10, 25 μmol/L compound
DU145TXR cells [6] = test: Reversal of resistance to doxorubicin; assay type: cell-based, human; details: 25 μmol/L compound, data not shown
P-gp [7] = details: in the presence of the transport substrate verapamil; ref Brewer et al. [2014]; cited from earlier work
HFL1 cells = test: Intrinsic cytotoxicity assay; assay type: cell-based, human; details: for Decrease in cell viability: HFL1, 25 μmol/L compound, not shown; for IC50: Homo sapiens, HFL1, 48 h, read-out: IC50 (compound alone, estimated)
Method in brief: as §1

DU145 cells = test: Intrinsic cytotoxicity assay; assay type: cell-based, human; details: for IC50: Homo sapiens, DU-145, 48 h, read-out: IC50 (compound alone, estimated)
Method in brief: as §1

P-gp [8] = details: ref Brewer et al. [2014]; cited from earlier work

Row | SMILES | Effect on sensitivity of DU145TXR to 500 nmol/L paclitaxel (DU145TXR cells [3]) | IC50 (DU145TXR cells [4]) | Synergy with paclitaxel (isobologram) (DU145TXR cells [5]) | Resensitization to doxorubicin (DU145TXR cells [6]) | Inhibition of verapamil-stimulated ATP hydrolysis (P-gp [7]) | Decrease in cell viability (HFL1 cells) | IC50 (HFL1 cells) | IC50 (DU145 cells) | Effect on nucleotide binding (ESR, SL-ATP) (P-gp [8]) | further results
1 | CC(=O)O[C@H]1C(=O)[C@@]2(C)[C@H]([C@H](OC(=O)c3ccccc3)[C@]3(O)C[C@H](OC(=O)[C@H](O)[C@@H](NC(=O)c4ccccc4)c4ccccc4)C(C)=C1C3(C)C)[C@]1(OC(C)=O)CO[C@@H]1C[C@@H]2O [Paclitaxel, paclitaxel] | – | – | – | – | – | – | – | – | – | Survival at 500 nmol/L paclitaxel [1]: < 10%; Survival at 500 nmol/L paclitaxel (DU145TXR cells [2]; DU145TXR): > 85%; IC50 (DU145TXR cells [2]; read-out: IC50 of chemotherapeutic alone, DU145TXR, 48 h incubation, MTT): 3.76 µM
2 | CCOC(=O)C1(CCCc2ccccc2)CCCN(C(=O)c2ccc3c(c2)OCO3)C1 (centres unmarked) [Compound 45, ethyl 1-(1,3-benzodioxole-5-carbonyl)-3-(3-phenylpropyl)piperidine-3-carboxylate] | strongly affected the sensitivity | 107 µM | strong synergistic effect | resensitized the MDR prostate cancer cells to doxorubicin to levels that are comparable with the naïve DU145 cell line | inhibit ATP hydrolysis | 13% | 62 µM | 41 µM | directly interfered with nucleotide binding | Cells killed (DU145TXR cells [4]; DU145TXR, 25 μmol/L compound, not shown): 36%; Cells killed (DU145 cells; DU145, 25 μmol/L compound, not shown): 31%
3 | CCC(C(=O)N1CCN(c2ccc(OC)cc2)CC1)n1nc(C)c2sc3ccccc3c2c1=O (centres unmarked) [Compound 34, 2-[1-[4-(4-methoxyphenyl)piperazin-1-yl]-1-oxobutan-2-yl]-4-methyl-[1]benzothiolo[2,3-d]pyridazin-1-one] | strongly affected the sensitivity | 412 µM | strong synergistic effect | resensitized the MDR prostate cancer cells to doxorubicin to levels that are comparable with the naïve DU145 cell line | inhibit ATP hydrolysis | 23% | 133 µM | 44 µM | directly interfered with nucleotide binding | –
4 | COC(=O)c1ccc(C(c2c(O)oc3ccccc3c2=O)c2c(O)oc3ccccc3c2=O)cc1 [Compound 19, methyl 4-[bis(2-hydroxy-4-oxochromen-3-yl)methyl]benzoate] | no apparent effect | – | – | – | inhibit ATP hydrolysis | – | – | 99 µM | directly interfered with nucleotide binding | Effect on sensitivity of DU145TXR to 500 nmol/L paclitaxel (DU145TXR cells [3]; listed as compound 19): no effect on the toxicity of paclitaxel; Effect on cell viability in sensitization experiments (DU145TXR cells [5]; DU145TXR, paclitaxel, 5, 10, 25 μmol/L compound): did not show any effect on cell viability
5 | Cc1cc(C)c(-c2cc(NC(=O)CSc3n[nH]c(C4CC4)n3)n(-c3ccccc3)n2)cc1C [Compound 29, 2-[(5-cyclopropyl-1H-1,2,4-triazol-3-yl)sulfanyl]-N-[2-phenyl-5-(2,4,5-trimethylphenyl)pyrazol-3-yl]acetamide] | strongly affected the sensitivity | 39 µM | strong synergistic effect | resensitized the MDR prostate cancer cells to doxorubicin to levels that are comparable with the naïve DU145 cell line | inhibit ATP hydrolysis | 35% | 42 µM | 34 µM | did not affect nucleotide-binding characteristics | –
6 | COc1ccc(CCN(C)CCCC(C#N)(c2ccc(OC)c(OC)c2)C(C)C)cc1OC (centres unmarked) [Verapamil, verapamil, reference compound] | – | 207 µM | – | – | – | – | – | 75 µM | – | –
7 | COc1cccc2c1C(=O)c1c(O)c3c(c(O)c1C2=O)C[C@@](O)(C(=O)CO)C[C@@H]3O[C@H]1C[C@H](N)[C@H](O)[C@H](C)O1 [doxorubicin] | – | – | – | – | – | – | – | – | – | Fold resistance (IC50 DU145TXR / IC50 DU145) (DU145TXR cells [2]; DU145TXR compared to DU145): over eightfold; also recorded: about eightfold

Reference: paper PMC4618641 (Pharmacology Research & Perspectives, 2015)
